Data as given in ChEMBL document CHEMBL1148748, “Synthesis of specific bivalent probes that functionally interact with 5-HT(4) receptor dimers” (J Med Chem, 2007).

How the values were obtained:
[1] = target: T1, 5-hydroxytryptamine receptor 4 (Homo sapiens, UniProt Q13639); assay: Agonist activity at human 5HT4e receptor expressed in C6 cells assessed as cAMP accumulation relative to 5HT; assay type: functional, cell-based; parameters: concentration or dose not given beside the values
How it was run: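 C6 glial cells stably expressing h5-HT4(e), serum-starved 4 h, preincubated 15 min with 5 mM theophylline plus 10 µM pargyline, then compound with or without 5-HT (1 µM) 15 min at 37 °C; stopped with ice-cold 20% perchloric acid, neutralized; cAMP by radioimmunoassay; expressed as % of 5-HT response; two experiments in triplicate.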

[2] = target: T1, 5-hydroxytryptamine receptor 4; assay: Displacement of [3H]GR-113808 from human 5HT4e receptor expressed in C6 cells; assay type: cell-based
[3] = target: T1, 5-hydroxytryptamine receptor 4; assay: Activity at 5HT4 receptor fused with RLuc and YFP fusion proteins expressed in CHO cells by BRET dimerization assay relative to control; assay type: functional, cell-based; parameters: concentration or dose not given beside the values
How it was run: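 CHO cells transiently cotransfected (Jet-PEI, 8 µg DNA per 100 mm dish) with C-terminal 5-HT4R-RLuc and 5-HT4R-YFP at equimolar amounts; membrane preparations incubated with ligand (1 µM, or dose-response) at 25 °C; coelenterazine h 5 µM final; 530/485 nm emission ratio minus RLuc-alone ratio gives BRET, in mBU; % of control; three experiments in duplicate.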

[4] = target: T1, 5-hydroxytryptamine receptor 4; assay: Binding affinity to YFP fused 5HT4 receptor expressed in CHO cells; assay type: cell-based
[5] = target: T1, 5-hydroxytryptamine receptor 4; assay: Binding affinity to Rluc fused 5HT4 receptor expressed in CHO cells; assay type: cell-based

T1 sequence (Q13639 whole entry): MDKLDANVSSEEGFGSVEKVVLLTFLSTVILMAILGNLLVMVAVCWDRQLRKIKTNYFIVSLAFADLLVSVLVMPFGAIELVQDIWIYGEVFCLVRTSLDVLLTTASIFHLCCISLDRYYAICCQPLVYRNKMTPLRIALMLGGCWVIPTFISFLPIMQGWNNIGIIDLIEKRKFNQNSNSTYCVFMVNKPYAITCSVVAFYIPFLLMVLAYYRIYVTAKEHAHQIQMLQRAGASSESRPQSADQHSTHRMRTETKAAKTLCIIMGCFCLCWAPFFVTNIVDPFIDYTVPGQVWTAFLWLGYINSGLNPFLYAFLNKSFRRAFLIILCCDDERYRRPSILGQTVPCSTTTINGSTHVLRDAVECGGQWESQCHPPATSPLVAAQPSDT

| Activity [1] [%] | Ki [2] [nM] | Activity [3] [%] | Ki [5] [nM] | Structure (SMILES) | Ki [4] [nM] |
| --- | --- | --- | --- | --- | --- |
| 6 | 40 | 108 | – | COc1cc(N)c(Cl)cc1C(=O)OCCN1CCC(CNC(=O)CCCN(CC#Cc2cccc(C#CCN(CCCC(=O)NCC3CCN(CCOC(=O)c4cc(Cl)c(N)cc4OC)CC3)C(=O)OC(C)(C)C)c2)C(=O)OC(C)(C)C)CC1 | – |
| 1 | 25 | 115 | – | COc1cc(N)c(Cl)cc1C(=O)OCCN1CCC(CNC(=O)CCCN(CC#Cc2ccc(C#CCN(CCCC(=O)NCC3CCN(CCOC(=O)c4cc(Cl)c(N)cc4OC)CC3)C(=O)OC(C)(C)C)cc2)C(=O)OC(C)(C)C)CC1 | – |
| 8 | 8 | 109 | – | COc1cc(N)c(Cl)cc1C(=O)OCCN1CCC(NC(=O)CCCN(CC#Cc2cccc(C#CCN(CCCC(=O)NC3CCN(CCOC(=O)c4cc(Cl)c(N)cc4OC)CC3)C(=O)OC(C)(C)C)c2)C(=O)OC(C)(C)C)CC1 | – |
| 21 | 12 | 118 | 10 | COc1cc(N)c(Cl)cc1C(=O)OCCN1CCC(NC(=O)CCCN(CCCc2ccc(CCCN(CCCC(=O)NC3CCN(CCOC(=O)c4cc(Cl)c(N)cc4OC)CC3)C(=O)OC(C)(C)C)cc2)C(=O)OC(C)(C)C)CC1 | 10 |
| 17 | 34 | 105 | – | COc1cc(N)c(Cl)cc1C(=O)OCCN1CCC(NC(=O)CCCN(CCCc2ccc(CCCN(CCCC(=O)NC3CCCCC3)C(=O)OC(C)(C)C)cc2)C(=O)OC(C)(C)C)CC1 | – |
| 46 | 7 | 108 | – | COc1cc(N)c(Cl)cc1C(=O)OCCN1CCC(NC(=O)CCCCCNC(=O)C2CCN(CCOC(=O)c3cc(Cl)c(N)cc3OC)CC2)CC1 | – |
| 45 | – | 101 | – | COc1cc(N)c(Cl)cc1C(=O)OCCN1CCCCC1 | – |
| 5 | 23 | 108 | – | COc1cc(N)c(Cl)cc1C(=O)OCCN1CCC(CNC(=O)CCCN(CCCc2cccc(CCCN(CCCC(=O)NCC3CCN(CCOC(=O)c4cc(Cl)c(N)cc4OC)CC3)C(=O)OC(C)(C)C)c2)C(=O)OC(C)(C)C)CC1 | – |
| 10 | – | 114 | – | COc1cc(N)c(Cl)cc1C(=O)OCCN1CCC(NC(=O)CCCCCCCCCCN(CCCCCCCCCCC(=O)NC2CCN(CCOC(=O)c3cc(Cl)c(N)cc3OC)CC2)CC(=O)NCC2CCNCC2)CC1 | – |
| 49 | 44 | 107 | – | COc1cc(N)c(Cl)cc1C(=O)OCCN1CCC(CNC(=O)CN(CC#Cc2ccc(C#CCN(CC(=O)NCC3CCN(CCOC(=O)c4cc(Cl)c(N)cc4OC)CC3)C(=O)OC(C)(C)C)cc2)C(=O)OC(C)(C)C)CC1 | – |
| 12 | – | 114 | – | COc1cc(N)c(Cl)cc1C(=O)OCCN1CCC(NC(=O)CCCCCCCCCCNc2nc(NCCCCCCCCCCC(=O)NC3CCN(CCOC(=O)c4cc(Cl)c(N)cc4OC)CC3)nc(NCc3ccccc3)n2)CC1 | – |
| 35 | 18 | 106 | – | COc1cc(N)c(Cl)cc1C(=O)OCCN1CCC(NC(=O)CCCN(CC#Cc2ccc(C#CCN(CCCC(=O)NC3CCN(CCOC(=O)c4cc(Cl)c(N)cc4OC)CC3)C(=O)OC(C)(C)C)cc2)C(=O)OC(C)(C)C)CC1 | – |
| 9 | 15 | 115 | – | COc1cc(N)c(Cl)cc1C(=O)OCCN1CCC(CNC(=O)CCCN(CCCc2ccc(CCCN(CCCC(=O)NCC3CCN(CCOC(=O)c4cc(Cl)c(N)cc4OC)CC3)C(=O)OC(C)(C)C)cc2)C(=O)OC(C)(C)C)CC1 | – |
| 18 | 19 | 114 | – | COc1cc(N)c(Cl)cc1C(=O)OCCN1CCC(CNC(=O)CN(CCCc2ccc(CCCN(CC(=O)NCC3CCN(CCOC(=O)c4cc(Cl)c(N)cc4OC)CC3)C(=O)OC(C)(C)C)cc2)C(=O)OC(C)(C)C)CC1 | – |
| 5 | – | 110 | – | COc1cc(N)c(Cl)cc1C(=O)OCCN1CCC(NC(=O)CCCCCCCCCCNC(=O)C2CCN(CCOC(=O)c3cc(Cl)c(N)cc3OC)CC2)CC1 | – |
| 6 | 9 | 108 | – | COc1cc(N)c(Cl)cc1C(=O)OCCN1CCC(CCNC(=O)CCCCCCCCCCC(=O)NCCC2CCN(CCOC(=O)c3cc(Cl)c(N)cc3OC)CC2)CC1 | – |

| Structure (SMILES) | Activity [1] [%] | Ki [2] [nM] | Activity [3] [%] | Ki [5] [nM] | Ki [4] [nM] |
| --- | --- | --- | --- | --- | --- |
| Cn1cc(C(=O)OCC2CCN(CCNS(C)(=O)=O)CC2)c2ccccc21 | 1 | – | 99 | – | 0.7 |
